Key:
C8166 = experiment: Inhibitory concentration against cell culture of Human T-cell line c8166 infected with HIV-1 IIIB strain was determined; format: functional, cell-based
[1] = target: Human immunodeficiency virus type 1 reverse transcriptase (Human immunodeficiency virus 1, UniProt Q72547, Y181C); experiment: Inhibitory activity against HIV-1 Y181C Reverse transcriptase (RT)
Outline: (§1)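 The enzyme was either p66/p51 heterodimer purified to near homogeneity or crude E. coli lysate containing the mutant RT. Inhibitory concentration was measured in an RT enzyme assay.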

[2] = target: Human immunodeficiency virus type 1 reverse transcriptase (Human immunodeficiency virus 1, UniProt Q72547); experiment: Inhibitory concentration against HIV-1 wild type Reverse transcriptase (RT)
[3] = target: Human immunodeficiency virus type 1 reverse transcriptase (Human immunodeficiency virus 1, UniProt Q72547, P236L); experiment: Inhibitory concentration against mutant reverse transcriptase of P236L was determined which is in turn resistant to BHAP; outline: as §1
[4] = target: Human immunodeficiency virus type 1 reverse transcriptase (Human immunodeficiency virus 1, UniProt Q72547, L100I); experiment: Inhibitory concentration against mutant reverse transcriptase of L100I was determined which is in turn resistant TIBO; outline: as §1
[5] = target: Human immunodeficiency virus type 1 reverse transcriptase (Human immunodeficiency virus 1, UniProt Q72547, K103N); experiment: Inhibitory concentration against mutant reverse transcriptase of K103N was determined which is in turn resistant to pyridinones; outline: as §1
[6] = target: Human immunodeficiency virus type 1 reverse transcriptase (Human immunodeficiency virus 1, UniProt Q72547, E138K); experiment: Inhibitory concentration against mutant reverse transcriptase of E138K was determined which is in turn resistant to TSAO; outline: as §1

SMILES	IC50 [1] [nM]	IC50 [2] [nM]	also measured
Cc1ccnc2c1NC(=O)c1cccnc1N2C1CC1 [NEVIRAPINE]			IC50 (C8166): 40 nM
CCN1c2ncccc2C(=O)N(C)c2ccc(-c3ccsc3)nc21	300	100	
CN1C(=O)c2cccnc2N(C2CC2)c2nc(-c3ccncc3)ccc21	320	150	
CCN1c2ncccc2C(=O)N(C)c2ccc(-c3ccc(O)nc3)nc21	> 1000	1100	
CCN1c2ncccc2C(=O)N(C)c2ccc(-n3cccn3)nc21	560	310	
CCN1c2ncccc2C(=O)Nc2c(C)cc(NCCO)nc21	> 1000	90	
CCN1c2ncccc2C(=O)N(C)c2ccc(-c3ccc(N)nc3)nc21	260	50	IC50 [3]: 40 nM; IC50 (C8166): 240 nM; IC50 [4]: 240 nM; IC50 [5]: 410 nM; IC50 [6]: 20 nM
CN1C(=O)c2cccnc2N(C2CC2)c2nc(Br)ccc21	2100	30	
CCN1c2ncccc2C(=O)N(C)c2ccc(NC)nc21	710	190	
CCN1c2ncccc2C(=O)N(C)c2ccc(-c3nccs3)nc21	240	100	
CCN1c2ncccc2C(=O)Nc2c(C)cc(SC)nc21	> 1000	20	
Cc1cc(C)c2c(n1)N(C1CC1)c1ncccc1C(=O)N2	1200	70	
CCN1c2ncccc2C(=O)N(C)c2cccnc21	2200		
CCNc1ccc2c(n1)N(CC)c1ncccc1C(=O)N2C	1300	230	
COc1ccc2c(n1)N(C1CC1)c1ncccc1C(=O)N2C	1100	120	
CN1C(=O)c2cccnc2N(C2CC2)c2nc(-c3cccnc3)ccc21	440	180	
CCN1c2ncccc2C(=O)N(C)c2ccc(-c3cnc[nH]3)nc21	740	3700	
CCN1c2ncccc2C(=O)N(C)c2ccc(-c3ncc[nH]3)nc21	190	130	
CCN1c2ncccc2C(=O)Nc2c(C)ccnc21	1800	40	
C#Cc1ccc2c(n1)N(CC)c1ncccc1C(=O)N2C	420	140	
CCN1c2ncccc2C(=O)Nc2c(C)cc(NCCCO)nc21	> 1000	90	
CCN1c2ncccc2C(=O)N(C)c2ccc(N(C)C)nc21	770	70	
CCN1c2ncccc2C(=O)Nc2c(C)cc(C)nc21	> 1000	20	

SMILES	IC50 [1] [nM]	IC50 [2] [nM]	also measured
CCN1c2ncccc2C(=O)N(C)c2ccc(N3CCCC3)nc21	3800	20	
CCN1c2ncccc2C(=O)N(C)c2ccc(-c3ccccc3)nc21	1400	230	
CCN1c2ncccc2C(=O)N(C)c2ccc(-c3ccoc3)nc21	110	40	
CCN1c2ncccc2C(=O)N(C)c2ccc(N)nc21	> 1000	> 1000	
CCN1c2ncccc2C(=O)N(C)c2ccc(-c3cc[nH]n3)nc21	290	390	
CCN1c2ncccc2C(=O)N(C)c2ccc(-c3cccc(O)c3)nc21	180	100	
CCN1c2ncccc2C(=O)N(C)c2ccc(-c3ccccn3)nc21	1600	180	
CCN1c2ncccc2C(=O)N(C)c2ccc(N3CC=CC3)nc21	640	30	
CCN1c2ncccc2C(=O)N(C)c2ccc(C)nc21	1200	120	
C/C=C/Nc1ccc2c(n1)N(CC)c1ncccc1C(=O)N2C	> 1000	390	
CCN1c2ncccc2C(=O)N(C)c2ccc(-c3ccc(OC)cc3)nc21	3200	1400	
CCN1c2ncccc2C(=O)Nc2c(C)cc(N3CCC(O)C3)nc21 (stereo unspecified)	> 1000	40	
CCN1c2ncccc2C(=O)N(C)c2ccc(N3CCCCC3)nc21	> 1000	300	
CCN1c2ncccc2C(=O)Nc2c(C)cc(C(C)(C)C)nc21	> 1000	> 1000	
CCN1c2ncccc2C(=O)N(C)c2ccc(-c3ccc(N)cc3)nc21	120	40	IC50 [3]: 260 nM; IC50 (C8166): 550 nM; IC50 [4]: 570 nM; IC50 [5]: 260 nM; IC50 [6]: 60 nM
CCN1c2ncccc2C(=O)N(C)c2ccc(-c3ccccc3OC)nc21	2500	820	
CCN1c2ncccc2C(=O)N(C)c2ccc(Cl)nc21	210	80	IC50 [3]: 20 nM; IC50 (C8166): 160 nM; IC50 [5]: 1100 nM; IC50 [6]: 120 nM
CCN1c2ncccc2C(=O)N(C)c2ccc(-c3ccc(OC)nc3)nc21	3000	1200	
CN1C(=O)c2cccnc2N(C2CC2)c2nc(Cl)ccc21	920		
CCN1c2ncccc2C(=O)Nc2c(C)cc(F)nc21	850	20	
CCN1c2ncccc2C(=O)N(C)c2ccc(OC)nc21	600	40	
CN1C(=O)c2cccnc2N(C2CC2)c2nc(-c3cc[nH]c3)ccc21	60	50	
CCN1c2ncccc2C(=O)N(C)c2ccc(-c3ccc[nH]3)nc21	70	70	

SMILES	IC50 [1] [nM]	IC50 [2] [nM]	also measured
CCc1cc(C)c2c(n1)N(CC)c1ncccc1C(=O)N2	1700	90	
CCN1c2ncccc2C(=O)N(C)c2ccc(/C=C/C(=O)OC)nc21	670	180	
CCN1c2ncccc2C(=O)N(C)c2ccc(-c3ccco3)nc21	160	110	
CCN1c2ncccc2C(=O)N(C)c2ccc(-n3cccc3)nc21	210	90	
CCN1c2ncccc2C(=O)N(C)c2ccc(-c3cccc(N)c3)nc21	560		
CCN1c2ncccc2C(=O)N(C)c2ccc(-c3ncco3)nc21	820	220	
CCN1c2ncccc2C(=O)N(C)c2ccc(-c3cc[nH]c3)nc21	40	30	IC50 [3]: 130 nM; IC50 (C8166): 40 nM; IC50 [4]: 410 nM; IC50 [5]: 50 nM; IC50 [6]: 70 nM
CCN1c2ncccc2C(=O)N(C)c2ccc(-c3cnco3)nc21	560	110	
CCN1c2ncccc2C(=O)N(C)c2ccc(-c3cccs3)nc21	420	140	
CCN1c2ncccc2C(=O)Nc2c(C)cc(N(C)CCO)nc21	> 1000	10	
CCN1c2ncccc2C(=O)Nc2c(C)cc(Cl)nc21	800	10	
CN1C(=O)c2cccnc2N(C2CC2)c2nc(-c3cn[nH]c3)ccc21	50	60	IC50 [3]: 340 nM; IC50 (C8166): 120 nM; IC50 [4]: 1500 nM; IC50 [5]: 420 nM; IC50 [6]: 460 nM
CCN1c2ncccc2C(=O)N(C)c2ccc(=O)[nH]c21	> 1000	470	
CCN1c2ncccc2C(=O)Nc2c(C)cc(C(C)C)nc21	> 1000	1000	
CCN1c2ncccc2C(=O)N(C)c2ccc(-c3ccc(O)cc3)nc21	270	70	IC50 [3]: 1 nM; IC50 (C8166): 300 nM; IC50 [4]: 500 nM; IC50 [5]: 10 nM; IC50 [6]: 60 nM
CCN1c2ncccc2C(=O)N(C)c2ccc(-c3cn[nH]c3)nc21	60	20	IC50 [3]: 130 nM; IC50 (C8166): 40 nM; IC50 [4]: 2500 nM; IC50 [5]: 80 nM; IC50 [6]: 50 nM
CCN1c2ncccc2C(=O)N(C)c2ccc(-c3cccc(OC)c3)nc21	210	150	
Cc1cc(Cl)nc2c1NC(=O)c1cccnc1N2C1CC1	780	20	
CCN1c2ncccc2C(=O)N(C)c2ccc(/C=C/C(N)=O)nc21	2400	250	
CCN1c2ncccc2C(=O)Nc2c(C)cc(N3CCSCC3)nc21	> 1000	150	
CCN1c2ncccc2C(=O)N(C)c2ccc(-c3cncs3)nc21	1100	380	
CCN1c2ncccc2C(=O)N(C)c2ccc(N3CCOCC3)nc21	> 1000	400	

Source: ChEMBL document CHEMBL1128204, “Novel non-nucleoside inhibitors of human immunodeficiency virus type 1 (HIV-1) reverse transcriptase. 4. 2-Substituted dipyridodiazepinones as potent inhibitors of both wild-type and cysteine-181 HIV-1 reverse transcriptase enzymes” (J Med Chem, 1995)
